Results as given in ChEMBL document CHEMBL1125123, “Antimalarial activity of new water-soluble dihydroartemisinin derivatives. 3. Aromatic amine analogues” (J Med Chem, 1990).
Converted amounts (≈) assume the structure as drawn.

Experiments:
Plasmodium falciparum [1] = test: Antimalarial activity against Plasmodium falciparum W-2 Indochina in human malaria; type: functional, organism-based
Procedure, shortened: (§1)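 Compounds dissolved in DMSO and 70% ethanol, then diluted in RPMI 1640 with 10% human plasma and tested over 1.56–100 × 10⁻⁹ M. Parasites at 0.5% parasitemia and 1% hematocrit were exposed to compound for 24 h before ³H-hypoxanthine was added. Uptake was read by scintillation counting, and IC50 was derived by nonlinear regression of concentration-response data.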

Plasmodium falciparum [2] = test: Antimalarial activity against Plasmodium falciparum D6 Africa in human malaria; type: functional, organism-based; procedure, shortened: as §1

SMILES	IC50 (Plasmodium falciparum [1]) [ng/mL]	IC50 (Plasmodium falciparum [2]) [ng/mL]
C[C@@H]1CC[C@H]2[C@](C)(Br)[C@@H](Nc3nccs3)O[C@@H]3O[C@@]4(C)CC[C@@H]1[C@]32OO4	0.21 (≈ 0.472 nM)	0.91 (≈ 2.04 nM)
C[C@@H]1CC[C@H]2[C@@H](C)C(=O)O[C@@H]3O[C@@]4(C)CC[C@@H]1[C@]32OO4 [ARTEMISININ]	–	0.56 (≈ 1.98 nM)
C[C@@H]1CC[C@H]2[C@](C)(Br)[C@@H](Nc3ccccn3)O[C@@H]3O[C@@]4(C)CC[C@@H]1[C@]32OO4	1.19 (≈ 2.71 nM)	7.72 (≈ 17.6 nM)
C[C@@H]1CC[C@H]2[C@](C)(Br)[C@@H](Nc3ncccn3)O[C@@H]3O[C@@]4(C)CC[C@@H]1[C@]32OO4	5.56 (≈ 12.6 nM)	26 (≈ 59 nM)
C[C@@H]1CC[C@H]2[C@](C)(Br)[C@@H](Nc3ccccc3)O[C@@H]3O[C@@]4(C)CC[C@@H]1[C@]32OO4	0.63 (≈ 1.44 nM)	3.42 (≈ 7.8 nM)
C[C@@H]1CC[C@H]2[C@](C)(Br)[C@@H](Nc3cccc(F)c3)O[C@@H]3O[C@@]4(C)CC[C@@H]1[C@]32OO4	< 0.16	0.16 (≈ 0.351 nM)
